Calls of active or inactive are those of the source. The rule behind the calls is not given here.
How the values were obtained:
[1] = test system: NCI-H1975; experiment: Antiproliferative activity against human NCI-H1975 cells using 1% DMSO/water compound formulation after 72 hrs by MTT assay; format: functional, cell-based; conditions: NCI-H1975, 72 h
Method in brief: (§1)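 MTT anti-proliferation on NSCLC lines. Compounds dissolved in DMSO, diluted with water to 1% DMSO, then into growth medium (max 0.032% DMSO on cells); or dissolved in 10% (w/v) 2-HPβCD in water, then diluted (max 0.008% w/w 2-HPβCD in wells; vehicle controls at 0.008%). IC50 = concentration giving 50% loss of viability versus control cells. Cisplatin dissolved in water with stirring.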

[2] = test system: HCC827; experiment: Antiproliferative activity against human HCC827 cells using 10% 2-HPbetaCD compound formulation after 72 hrs by MTT assay; format: functional, cell-based; conditions: HCC827, 72 h; method in brief: as §1
[3] = test system: HCC827; experiment: Antiproliferative activity against human HCC827 cells using 1% DMSO/water compound formulation after 72 hrs by MTT assay; format: functional, cell-based; conditions: HCC827, 72 h; method in brief: as §1
[4] = test system: A549; experiment: Antiproliferative activity against human A549 cells using 1% DMSO/water compound formulation after 72 hrs by MTT assay; format: functional, cell-based; conditions: A549, 72 h; method in brief: as §1
[5] = test system: NCI-H460; experiment: Antiproliferative activity against human NCI-H460 cells using 1% DMSO/water compound formulation after 72 hrs by MTT assay; format: functional, cell-based; conditions: NCI-H460, 72 h; method in brief: as §1
[6] = test system: A549; experiment: Antiproliferative activity against human A549 cells using 10% 2-HPbetaCD compound formulation after 72 hrs by MTT assay; format: functional, cell-based; conditions: A549, 72 h; method in brief: as §1
[7] = Solubility of the compound in 1% DMSO/water solution; format: physicochemical; conditions: buffer
[8] = test system: NCI-H1975; experiment: Antiproliferative activity against human NCI-H1975 cells using 10% 2-HPbetaCD compound formulation after 72 hrs by MTT assay; format: functional, cell-based; conditions: NCI-H1975, 72 h; method in brief: as §1
[9] = Solubility of the compound in 10% 2-HPbetaCD/water solution; format: physicochemical
[10] = Aqueous solubility of the compound in water; format: physicochemical; conditions: buffer
[11] = test system: NCI-H460; experiment: Antiproliferative activity against human NCI-H460 cells using 10% 2-HPbetaCD compound formulation after 72 hrs by MTT assay; format: functional, cell-based; conditions: NCI-H460, 72 h; method in brief: as §1
[12] = test system: HOP-62; experiment: Growth inhibition of human HOP62 cells assessed as cell growth at 10 uM after 24 hrs by SRB assay relative to control; format: functional; conditions: HOP-62, 24 h, read-out: Activity
Method in brief: (§2)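 NCI DTP one-dose screen: cells plated at density set by doubling rate, incubated overnight, then exposed to compound at 10 μM for 24 hours. Growth percentage from protein density at end versus start of experiment, relative to initial cell number.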

[13] = test system: NCI-H23; experiment: Growth inhibition of human NCI-H23 cells assessed as cell growth at 10 uM after 24 hrs by SRB assay relative to control; format: functional; conditions: NCI-H23, 24 h, read-out: Activity; method in brief: as §2
[14] = test system: NCI-H522; experiment: Growth inhibition of human NCI-H522 cells after 24 hrs by SRB assay; format: functional; conditions: NCI-H522, 24 h; for CC50: read-out: LC50 (the source's name)
[15] = test system: HOP-92; experiment: Growth inhibition of human HOP92 cells after 24 hrs by SRB assay; format: functional; conditions: HOP-92, 24 h; for CC50: read-out: LC50 (the source's name)
[16] = test system: NCI-H226; experiment: Growth inhibition of human NCI-H226 cells assessed as cell growth at 10 uM after 24 hrs by SRB assay relative to control; format: functional; conditions: NCI-H226, 24 h, read-out: Activity; method in brief: as §2
[17] = test system: NCI-H23; experiment: Growth inhibition of human NCI-H23 cells after 24 hrs by SRB assay; format: functional; conditions: NCI-H23, 24 h; for CC50: read-out: LC50 (the source's name)
[18] = test system: NCI-H322M; experiment: Growth inhibition of human NCI-H322M cells after 24 hrs by SRB assay; format: functional
[19] = test system: EKVX; experiment: Growth inhibition of human EKVX cells after 24 hrs by SRB assay; format: functional
[20] = test system: NCI-H322M; experiment: Growth inhibition of human NCI-H322M cells assessed as cell growth at 10 uM after 24 hrs by SRB assay relative to control; format: functional; conditions: read-out: Activity; method in brief: as §2
[21] = test system: NCI-H460; experiment: Growth inhibition of human NCI-H460 cells after 24 hrs by SRB assay; format: functional; conditions: NCI-H460, 24 h; for CC50: read-out: LC50 (the source's name)
[22] = test system: EKVX; experiment: Growth inhibition of human EKVX cells assessed as cell growth at 10 uM after 24 hrs by SRB assay relative to control; format: functional; conditions: read-out: Activity; method in brief: as §2
[23] = test system: NCI-H226; experiment: Growth inhibition of human NCI-H226 cells after 24 hrs by SRB assay; format: functional; conditions: NCI-H226, 24 h
[24] = test system: A549; experiment: Growth inhibition of human A549 cells assessed as cell growth at 10 uM after 24 hrs by SRB assay relative to control; format: functional; conditions: A549, 24 h, read-out: Activity; method in brief: as §2
[25] = test system: A549; experiment: Growth inhibition of human A549 cells after 24 hrs by SRB assay; format: functional; conditions: A549, 24 h; for CC50: read-out: LC50 (the source's name)
[26] = test system: HOP-62; experiment: Growth inhibition of human HOP62 cells after 24 hrs by SRB assay; format: functional; conditions: HOP-62, 24 h
[27] = test system: HOP-92; experiment: Growth inhibition of human HOP92 cells assessed as cell growth at 10 uM after 24 hrs by SRB assay relative to control; format: functional; conditions: HOP-92, 24 h, read-out: Activity; method in brief: as §2
[28] = test system: NCI-H460; experiment: Growth inhibition of human NCI-H460 cells assessed as cell growth at 10 uM after 24 hrs by SRB assay relative to control; format: functional; conditions: NCI-H460, 24 h, read-out: Activity; method in brief: as §2
[29] = test system: NCI-H460; experiment: Disruption of mitochondrial membrane potential in human NCI-H460 cells at 98 uM up to 1 hr by JC1/DAPI staining based confocal microscopic method; format: functional, cell-based
[30] = test system: NCI-H460; experiment: Induction of apoptosis in human NCI-H460 cells assessed as cell shrinkage up to 1 hr by Annexin V-FITC/propidium iodide staining based fluorescence microscopic method; format: functional
[31] = test system: NCI-H460; experiment: Induction of apoptosis in human NCI-H460 cells assessed as cell detachment up to 1 hr by Annexin V-FITC/propidium iodide staining based fluorescence microscopic method; format: functional
[32] = test system: NCI-H460; experiment: Induction of apoptosis in human NCI-H460 cells assessed as cell rounding up to 1 hr by Annexin V-FITC/propidium iodide staining based fluorescence microscopic method; format: functional

Structure (SMILES): CC(C)c1n(Cc2ccc3ccccc3c2)cc[n+]1Cc1ccc2ccccc2c1.[Br-]
- IC50 [1]: 690 nM
- IC50 [2]: 1140 nM
- IC50 [3]: 1290 nM
- IC50 [4]: 2540 nM
- IC50 [5]: 920 nM
- IC50 [6]: 2130 nM
- solubility [7]: Soluble
- IC50 [8]: 620 nM
- solubility ([9]; 10% 2-HPbetaCD/water solution, read-out: solubility): > 4400 µg/mL
- solubility [10]: < 500 µg/mL
- IC50 [11]: 860 nM

Structure (SMILES): CCCc1n(Cc2ccc3ccccc3c2)cc[n+]1Cc1ccc2ccccc2c1.[Br-]
- growth at 10 µM [12]: 5.82%
- growth at 10 µM [13]: -28.2%
- GI50 [14]: 378 nM
- TGI [14]: 1680 nM
- CC50 [14]: 4920 nM
- GI50 [15]: 863 nM
- TGI [15]: 2660 nM
- CC50 [15]: 7580 nM
- IC50 [1]: 850 nM
- IC50 [2]: 1250 nM
- IC50 [3]: 1450 nM
- IC50 [4]: 2930 nM
- growth at 10 µM [16]: 0.23%
- GI50 [17]: 521 nM
- TGI [17]: 2510 nM
- CC50 [17]: 9770 nM
- IC50 [5]: 1910 nM
- GI50 [18]: 1960 nM
- LC50 (lethal concentration 50%) [18]: 23800 nM
- TGI [18]: 6000 nM
- IC50 [6]: 2810 nM
- solubility [7]: Soluble
- GI50 [19]: 1710 nM
- LC50 [19]: 60500 nM
- TGI [19]: 11400 nM
- IC50 [8]: 630 nM
- growth at 10 µM [20]: 23.2%
- solubility ([9]; buffer): > 4400 µg/mL
- GI50 [21]: 1220 nM
- TGI [21]: 3010 nM
- CC50 [21]: 7440 nM
- solubility [10]: < 500 µg/mL
- growth at 10 µM [22]: 21.1%
- GI50 [23]: 1310 nM
- LC50 [23]: > 100000 nM
- TGI [23]: 3920 nM
- growth at 10 µM [24]: 31.6%
- GI50 [25]: 2670 nM
- TGI [25]: 12100 nM
- CC50 [25]: 60300 nM
- GI50 [26]: 1260 nM
- LC50 [26]: 6190 nM
- TGI [26]: 2800 nM
- IC50 [11]: 2130 nM
- growth at 10 µM [27]: -38.3%
- growth at 10 µM [28]: 3.26%

Structure (SMILES): N#CC(C#N)=NNc1cccc(Cl)c1
- Activity [29]: Active

Structure (SMILES): Cc1n(Cc2ccc3ccccc3c2)cc[n+]1Cc1ccc2ccccc2c1.[Br-]
- growth at 10 µM [12]: 18%
- growth at 10 µM [13]: 5.53%
- GI50 [14]: 256 nM
- TGI [14]: 1810 nM
- CC50 [14]: 6720 nM
- GI50 [15]: 673 nM
- TGI [15]: 3640 nM
- CC50 [15]: 26400 nM
- IC50 [1]: 830 nM
- IC50 [2]: 1980 nM
- IC50 [3]: 2340 nM
- IC50 [4]: 3420 nM
- growth at 10 µM [16]: 19%
- GI50 [17]: 717 nM
- TGI [17]: 2930 nM
- CC50 [17]: 10400 nM
- IC50 [5]: 2530 nM
- GI50 [18]: 2460 nM
- LC50 (lethal concentration 50%) [18]: 32900 nM
- TGI [18]: 10400 nM
- IC50 [6]: 3430 nM
- solubility [7]: Soluble
- GI50 [19]: 2320 nM
- LC50 [19]: 52400 nM
- TGI [19]: 17100 nM
- IC50 [8]: 750 nM
- growth at 10 µM [20]: 48.9%
- solubility ([9]; buffer): > 4400 µg/mL
- GI50 [21]: 1590 nM
- TGI [21]: 10700 nM
- CC50 [21]: 44000 nM
- solubility [10]: < 500 µg/mL
- growth at 10 µM [22]: 47%
- GI50 [23]: 1850 nM
- LC50 [23]: 64100 nM
- TGI [23]: 10400 nM
- growth at 10 µM [24]: 42.3%
- GI50 [25]: 3810 nM
- TGI [25]: 21300 nM
- CC50 [25]: 66100 nM
- GI50 [26]: 1600 nM
- LC50 [26]: 45300 nM
- TGI [26]: 8350 nM
- IC50 [11]: 2700 nM
- growth at 10 µM [27]: -20.3%
- growth at 10 µM [28]: 9.12%

Structure (SMILES): CCCCc1n(Cc2ccc3ccccc3c2)cc[n+]1Cc1ccc2ccccc2c1.[Br-]
- growth at 10 µM [12]: -2.71%
- growth at 10 µM [13]: -23.8%
- IC50 [1]: 1740 nM
- IC50 [2]: 2180 nM
- IC50 [3]: 2640 nM
- IC50 [4]: 3500 nM
- growth at 10 µM [16]: -0.47%
- GI50 [17]: 793 nM
- TGI [17]: 2310 nM
- CC50 [17]: 5850 nM
- IC50 [5]: 2620 nM
- GI50 [18]: 1380 nM
- TGI [18]: 2750 nM
- IC50 [6]: 3250 nM
- solubility [7]: Soluble
- IC50 [8]: 1020 nM
- growth at 10 µM [20]: 23.3%
- solubility ([9]; buffer): > 4400 µg/mL
- solubility [10]: < 500 µg/mL
- growth at 10 µM [22]: 14.4%
- growth at 10 µM [24]: 29.8%
- IC50 [11]: 2430 nM
- growth at 10 µM [27]: -38.2%
- growth at 10 µM [28]: -13.1%

Structure (SMILES): Clc1c(Cl)[n+](Cc2ccc3ccccc3c2)cn1Cc1ccc2ccccc2c1
- IC50 [1]: 5000 nM
- IC50 [3]: 6000 nM
- IC50 [4]: 9000 nM
- IC50 [5]: 5000 nM
- Activity [30]: Active
- Activity [31]: Active
- Activity [32]: Active

From ChEMBL document CHEMBL4002637, “Synthesis, characterization, in vitro SAR and in vivo evaluation of N,N'bisnaphthylmethyl 2-alkyl substituted imidazolium salts against NSCLC” (Bioorg Med Chem Lett, 2017)
